Tests used:
Escherichia coli = experiment: Antibacterial activity against Escherichia coli after 24 hrs by tube dilution method; assay type: functional
Summary of the method: (§1)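 Twofold serial dilutions of test and standard compounds in double strength nutrient broth (I.P.); tubes incubated at 37 °C for 24 h. Growth judged visually; MIC taken as lowest concentration with no visible turbidity.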

[1] = Lipophilicity, log P of the compound; assay type: physicochemical; details: octanol/water
Bacillus subtilis = experiment: Antibacterial activity against Bacillus subtilis after 24 hrs by tube dilution method; assay type: functional; summary of the method: as §1
Staphylococcus aureus = experiment: Antibacterial activity against Staphylococcus aureus after 24 hrs by tube dilution method; assay type: functional; summary of the method: as §1
Aspergillus niger = experiment: Antifungal activity against Aspergillus niger after 7 days by tube dilution method; assay type: functional
Summary of the method: (§2)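 Twofold serial dilutions of test and standard compounds in Sabouraud dextrose broth (I.P.); C. albicans incubated 37 °C for 48 h, A. niger 25 °C for 7 d. Growth read visually; MIC is lowest concentration without visible growth.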

Candida albicans = experiment: Antifungal activity against Candida albicans after 48 hrs by tube dilution method; assay type: functional; summary of the method: as §2

| SMILES | -logMIC (Escherichia coli) | logP [1] | -logMIC (Bacillus subtilis) | -logMIC (Staphylococcus aureus) | -logMIC (Aspergillus niger) | -logMIC (Candida albicans) |
| --- | --- | --- | --- | --- | --- | --- |
| COc1ccc(C(=O)N/N=C/c2cccc([N+](=O)[O-])c2)cc1OC | 2.63 | 2.87 | 2.33 | 2.05 | 1.72 | 1.66 |
| COc1ccc(/C=N/NC(=O)c2ccc(OC)c(OC)c2)cc1 | 2.58 | 3.39 | 2.58 | 2.17 | 1.68 | 1.68 |
| COc1ccc(/C=N/NC(=O)c2ccc(N)cc2)cc1 | 2.54 | 2.39 | 2.24 | 1.63 | 1.8 | 1.63 |
| COc1ccc(/C=N/NC(=O)c2ccc([N+](=O)[O-])cc2)cc1 | 2.56 | 3.13 | 2.25 | 1.68 | 1.98 | 1.62 |
| Cc1ccc(C(=O)N/N=C/c2ccco2)cc1 |  | 2.84 |  |  |  |  |
| COc1ccc(/C=N/NC(=O)c2cc([N+](=O)[O-])cc([N+](=O)[O-])c2)cc1OC | 2.68 | 2.83 | 2.51 | 2.38 | 2.08 | 1.78 |
| COc1ccc(/C=N/NC(=O)c2ccc(Cl)cc2)cc1OC | 2.61 | 3.44 | 2.61 | 2.61 | 2.01 | 1.71 |
| Cc1ccc(C(=O)N/N=C/c2cccc([N+](=O)[O-])c2)cc1 | 2.47 | 3.85 | 2.4 | 2.14 | 1.85 | 1.59 |
| O=C(N/N=C/c1cccc([N+](=O)[O-])c1)c1ccc([N+](=O)[O-])cc1 | 2.61 | 3.33 | 2.09 | 1.99 | 1.7 | 1.7 |
| COc1ccc(/C=N/NC(=O)c2ccc(C)cc2)cc1 | 2.54 | 3.64 | 2.32 | 2.24 | 1.88 | 1.63 |
| COc1ccc(/C=N/NC(=O)c2ccc(N)cc2)cc1OC | 2.49 | 2.14 | 2.29 | 1.94 | 1.9 | 1.68 |
| O=C(N/N=C/c1cccc([N+](=O)[O-])c1)c1cc([N+](=O)[O-])ccc1Cl | 2.65 | 3.85 | 2.65 | 2.65 | 1.59 | 1.75 |
| O=C(N/N=C/c1cccc([N+](=O)[O-])c1)c1cccc([N+](=O)[O-])c1 | 2.61 | 3.33 | 2.3 | 1.99 | 1.7 | 1.7 |
| COc1ccc(/C=N/NC(=O)c2ccc(OC)c(OC)c2)cc1OC | 2.64 | 2.42 | 2.34 | 2.07 | 2.04 | 1.74 |
| Nc1ccc(C(=O)N/N=C/c2cccc([N+](=O)[O-])c2)cc1 | 2.56 | 2.6 | 2.29 | 1.98 | 1.8 | 1.66 |
| COc1ccc(/C=N/NC(=O)c2ccccc2Br)cc1OC | 2.63 | 3.71 | 2.35 | 2.52 | 2.06 | 1.76 |
| COc1ccc(/C=N/NC(=O)c2cc([N+](=O)[O-])ccc2Cl)cc1OC | 2.67 | 3.39 | 2.62 | 2.67 | 1.95 | 1.76 |
| O=C(N/N=C/c1cccc([N+](=O)[O-])c1)c1ccccc1Br | 2.49 | 4.17 | 2.65 | 2.35 | 1.75 | 1.75 |
| COc1ccc(/C=N/NC(=O)c2cc([N+](=O)[O-])cc([N+](=O)[O-])c2)cc1 | 2.64 | 3.08 | 2.42 | 2.2 | 1.8 | 1.74 |
| COc1ccc(C(=O)N/N=C/c2ccco2)cc1OC | 2.3 | 1.87 | 1.98 | 1.61 | 1.87 | 1.64 |
| COc1ccc(/C=N/NC(=O)c2ccc(C)cc2)cc1OC | 2.58 | 3.39 | 2.58 | 2.17 | 1.75 | 1.68 |
| O=C(N/N=C/c1cccc([N+](=O)[O-])c1)c1ccc(Cl)cc1 | 2.59 | 3.9 | 2.59 | 2.59 | 1.69 | 1.69 |
| O=C(N/N=C/c1ccco1)c1cc([N+](=O)[O-])cc([N+](=O)[O-])c1 | 2.47 | 2.28 | 2.29 | 1.99 | 1.69 | 1.69 |
| COc1ccc(/C=N/NC(=O)c2cccc([N+](=O)[O-])c2)cc1OC | 2.63 | 2.87 | 2.28 | 2.05 | 1.75 | 1.64 |
| COc1ccc(/C=N/NC(=O)c2ccc([N+](=O)[O-])cc2)cc1OC | 2.63 | 2.87 | 2.34 | 1.99 | 1.75 | 1.72 |
| OC(Cn1cncn1)(Cn1cncn1)c1ccc(F)cc1F [FLUCONAZOLE] |  |  |  |  | 2.64 | 2.64 |
| CCn1cc(C(=O)O)c(=O)c2cc(F)c(N3CCNCC3)cc21 [NORFLOXACIN] | 2.61 |  | 2.61 | 2.61 |  |  |
